# Experimental data: ChEMBL document CHEMBL4808192, “Synthesis and biological evaluation of novel imidazo[1,2-a]pyridine-oxadiazole hybrids as anti-proliferative agents: Study of microtubule polymerization inhibition and DNA binding” (Bioorg Med Chem, 2021)
# Calls of active or inactive are those of the source. The calls are words filed in the database; no cut-off is given here.
# Assays:
# PC-3 = assay: Antiproliferative activity against human PC-3 cells assessed as reduction in cell viability incubated for 48 hrs by MTT assay; assay type: functional, cell-based; details: PC-3, 48 h
# Procedure, shortened: (§1)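 Cells grown in medium with 10% FBS and 1% antibiotic-antimycotic at 37 °C, passaged at 80–90% confluence with 0.25% trypsin/1 mM EDTA. Seeded at 1000–4000 cells/well and grown overnight. Medium was then replaced and compounds added at various concentrations for 48 h. MTT (0.5 mg/mL) was added for 4 h at 37 °C, formazan dissolved in DMSO and absorbance read at 570 nm. IC50 is the 50% inhibitory concentration.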
# DU-145 = assay: Antiproliferative activity against human DU-145 cells assessed as reduction in cell viability incubated for 48 hrs by MTT assay; assay type: functional, cell-based; details: DU-145, 48 h; procedure, shortened: as §1
# A549 [1] = assay: Antiproliferative activity against human A549 cells assessed as reduction in cell viability incubated for 48 hrs by MTT assay; assay type: functional, cell-based; details: A549, 48 h; procedure, shortened: as §1
# Sus scrofa [2] = organism: Sus scrofa; assay: Inhibition of pig brain tubulin polymerization at 4 uM incubated for 1 hr by fluorescence based analysis relative to control; assay type: tissue-based
# Procedure, shortened: (§2)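 Cell-free fluorescence kit assay with porcine brain tubulin (2 mg/mL) in 80 mM PIPES pH 6.9, 2.0 mM MgCl2, 0.5 mM EGTA, 1.0 mM GTP and glycerol. Compound tested at 0.5, 1, 2, 4 and 8 μM, with a DMSO vehicle and a 3 μM podophyllotoxin reference. Polymerization followed at excitation 360/emission 440 nm for 1 h at 37 °C. Inhibition taken relative to vehicle; IC50 is the concentration giving 50% inhibition of assembly.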
# Calf thymus DNA [3] = assay: Binding affinity to calf thymus DNA assessed as absorption peak between 310 and 312 nm at 10 uM measured every 5 mins by UV-Vis spectroscopic analysis; details: Bos taurus
# Procedure, shortened: (§3)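 UV–Vis titration at 25 °C in a 1 cm quartz cuvette. Compound at about 10 μM (1 mM stock in 1:1 DMSO:water). CT-DNA (1 mM stock in 100 mM Tris-HCl pH 7.0) added about 0.5 μM at a time until the band was unchanged over five successive additions. Spectra recorded from 200 to 400 nm.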
# HEK293 [4] = assay: Cell cycle arrest in human HEK293 cells assessed as accumulation of cells at sub-G1 phase at 2.8 uM measured after 48 hrs by propidium iodide staining based FACS cytometry analysis (reference value: 1%); details: hek293, 48 h
# [5] = Selectivity index, ratio of IC50 for human HEK293 cells to IC50 for human DU-145 cells assessed as reduction in cell viability measured after 48 hrs by MTT assay
# A549 [6] = assay: Induction of apoptosis in human A549 cells assessed as viable cells at 2.8 uM measured after 48 hrs by Annexin V-FITC/Propidium iodide staining based flowcytometry analysis (reference value: 83.1%); assay type: functional; details: read-out: Activity
# Calf thymus DNA [7] = assay: Binding affinity to calf thymus DNA assessed as increase in viscosity at 15 uM by Ostwald viscometric analysis; details: Bos taurus
# Procedure, shortened: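 Ostwald viscometer in a 25 °C water bath. CT-DNA (150 μM, in 100 mM Tris-HCl pH 7.0) was measured alone, then after mixing with compound at 15 μM. EtBr and Hoechst 33342 complexes with CT-DNA served as controls.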
# Sus scrofa [8] = organism: Sus scrofa; assay: Inhibition of pig brain tubulin polymerization at 2 uM incubated for 1 hr by fluorescence based analysis relative to control; assay type: tissue-based; procedure, shortened: as §2
# Sus scrofa [9] = organism: Sus scrofa; assay: Inhibition of pig brain tubulin polymerization at 1 uM incubated for 1 hr by fluorescence based analysis relative to control; assay type: tissue-based; procedure, shortened: as §2
# Calf thymus DNA [10] = assay: Binding affinity to calf thymus DNA assessed as hyperchromicity at 10 uM measured every 5 mins by UV-Vis spectroscopic analysis; details: Bos taurus; procedure, shortened: as §3
# Calf thymus DNA [11] = assay: Binding affinity to calf thymus DNA assessed as decrease in positive peak intensity at compound:DNA concentration ratio of 1:1 to 1:2 by CD spectroscopy; details: Bos taurus
# Procedure, shortened: (§4)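 Circular dichroism of CT-DNA (10 × 10^-6 M) in 100 mM Tris-HCl pH 7.0 at 25 °C. Spectra taken from 220 to 320 nm at CT-DNA:compound molar ratios of 1:0, 1:1 and 1:2. Each spectrum is the average of three scans.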
# A549 [12] = assay: Cell cycle arrest in human A549 cells assessed as accumulation of cells at G2/M phase at 2.8 uM measured after 48 hrs by propidium iodide staining based FACS cytometry analysis (reference value: 10.1%); assay type: functional
# A549 [13] = assay: Cell cycle arrest in human A549 cells assessed as accumulation of cells at S phase at 2.8 uM measured after 48 hrs by propidium iodide staining based FACS cytometry analysis (reference value: 12.7%); assay type: functional
# Sus scrofa [14] = organism: Sus scrofa; assay: Inhibition of pig brain tubulin polymerization at 0.5 uM incubated for 1 hr by fluorescence based analysis relative to control; assay type: tissue-based; procedure, shortened: as §2
# HEK293 [15] = assay: Cytotoxicity against human HEK293 cells assessed as reduction in cell viability incubated for 48 hrs by MTT assay; assay type: cell-based; details: HEK293, 48 h; procedure, shortened: as §1
# Tubulin (Homo sapiens) = Tubulin (Homo sapiens) (UniProt P68371+Q9H4B7+P0DPH7+P68366+Q13509+Q71U36+P04350+Q3ZCM7+P07437+P68363+Q9BQE3+Q6PEY2+Q13885+Q9BVA1+Q9BUF5); assay: Inhibition of tubulin polymerization in human A549 cells assessed as disruption of microtubule network at IC50 measured after 48 hrs by confocal microscopic analysis; assay type: cell-based
# A549 [16] = assay: Cell cycle arrest in human A549 cells assessed as accumulation of cells at subG1 phase at 2.8 uM measured after 48 hrs by propidium iodide staining based FACS cytometry analysis (reference value: 4.2%); assay type: functional
# Sus scrofa [17] = organism: Sus scrofa; assay: (§5) Inhibition of pig brain tubulin polymerization incubated for 1 hr by fluorescence based analysis; assay type: tissue-based; procedure, shortened: as §2
# [18] = as §5; assay type: tissue-based, Sus scrofa; procedure, shortened: as §2
# HEK293 [19] = assay: Cell cycle arrest in human HEK293 cells assessed as accumulation of cells at G0/G1 phase at 2.8 uM measured after 48 hrs by propidium iodide staining based FACS cytometry analysis (reference value: 64.1%); details: hek293, 48 h
# Calf thymus DNA [20] = assay: Binding affinity to calf thymus DNA assessed as decrease in negative peak intensity at compound:DNA concentration ratio of 1:1 to 1:2 by CD spectroscopy; details: Bos taurus; procedure, shortened: as §4
# Calf thymus DNA [21] = assay: Binding affinity to calf thymus DNA measured every 5 mins by UV-Vis spectroscopic analysis; design: species or system Bos taurus; procedure, shortened: as §3
# HEK293 [22] = assay: Induction of apoptosis in human HEK293 cells assessed as pre and post apoptotic cells at 2.8 uM measured after 48 hrs by Annexin V-FITC/Propidium iodide staining based flowcytometry analysis (reference value: 0.2%); assay type: cell-based; details: hek293, 48 h
# A549 [23] = assay: Induction of apoptosis in human A549 cells assessed as pre and post apoptotic cells at 2.8 uM measured after 48 hrs by Annexin V-FITC/Propidium iodide staining based flowcytometry analysis (reference value: 0.1%); assay type: functional
# Calf thymus DNA [24] = assay: Binding affinity to calf thymus DNA assessed as emission spectra at 360 nm at 10 uM measured every 5 mins by fluorescence titration analysis; details: Bos taurus
# Procedure, shortened: (§6)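 Fluorescence titration at 25 °C in a 1 cm quartz cuvette. Compound held at 10 μM while CT-DNA was added about 0.5 μM per step. Excitation 250 nm, emission scanned 300–500 nm with the peak followed at 360 nm. Each spectrum is the average of three scans. Cuvettes washed with water and about 0.1 N nitric acid between runs.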
# HEK293 [25] = assay: Cell cycle arrest in human HEK293 cells assessed as accumulation of cells at G2/M phase at 2.8 uM measured after 48 hrs by propidium iodide staining based FACS cytometry analysis (reference value: 16.1%); details: hek293, 48 h
# A549 [26] = assay: Cell cycle arrest in human A549 cells assessed as accumulation of cells at G0/G1 phase at 2.8 uM measured after 48 hrs by propidium iodide staining based FACS cytometry analysis (reference value: 73%); assay type: functional
# HEK293 [27] = assay: Cell cycle arrest in human HEK293 cells assessed as accumulation of cells at S phase at 2.8 uM measured after 48 hrs by propidium iodide staining based FACS cytometry analysis (reference value: 18.8%); details: hek293, 48 h
# Calf thymus DNA [28] = assay: Binding affinity to calf thymus DNA assessed as hypochromicity at 10 uM measured every 5 mins by fluorescence titration analysis; details: Bos taurus; procedure, shortened: as §6
# [29] = Selectivity index, ratio of IC50 for human HEK293 cells to IC50 for human PC-3 cells assessed as reduction in cell viability measured after 48 hrs by MTT assay; assay type: toxicity; details: HEK293 cells versus PC-3 cells, read-out: Ratio IC50
# [30] = Induction of apoptosis in human HEK293 cells assessed as viable cells at 2.8 uM measured after 48 hrs by Annexin V-FITC/Propidium iodide staining based flowcytometry analysis (reference value: 80.2%); assay type: cell-based; details: read-out: Activity
# [31] = Selectivity index, ratio of IC50 for human HEK293 cells to IC50 for human A549 cells assessed as reduction in cell viability measured after 48 hrs by MTT assay; assay type: toxicity; details: HEK293 cells versus A549 cells, read-out: Ratio IC50
# Sus scrofa [32] = organism: Sus scrofa; assay: Inhibition of pig brain tubulin polymerization at 8 uM incubated for 1 hr by fluorescence based analysis relative to control; assay type: tissue-based; procedure, shortened: as §2
smiles,measurement,setting,value
Brc1ccc(-c2nnc(-c3cn4ccccc4n3)o2)cc1,IC50,PC-3,> 50 µM
same,IC50,DU-145,> 50 µM
same,IC50,A549 [1],> 50 µM
Clc1ccc(-c2nnc(-c3cn4ccccc4n3)o2)cc1,IC50,PC-3,33.7 µM
same,IC50,DU-145,32.8 µM
same,IC50,A549 [1],32.4 µM
Cc1cc(Br)c2nc(-c3nnc(-c4ccc(Br)cc4)o3)cn2c1,IC50,PC-3,24.5 µM
same,IC50,DU-145,22.3 µM
same,IC50,A549 [1],23.4 µM
COc1ccc(-c2nnc(-c3cn4cccc(C)c4n3)o2)cc1,IC50,PC-3,11.8 µM
same,IC50,DU-145,10.8 µM
same,IC50,A549 [1],12.8 µM
COc1cc([C@@H]2c3cc4c(cc3[C@H](O)[C@H]3COC(=O)[C@H]23)OCO4)cc(OC)c1OC [PODOFILOX],IC50,PC-3,0.06 µM
same,IC50,DU-145,0.06 µM
Cc1cc(Br)c2nc(-c3nnc(-c4ccc(N(C)C)cc4)o3)cn2c1,IC50,PC-3,11.2 µM
same,IC50,DU-145,12.8 µM
same,IC50,A549 [1],10.8 µM
COc1cc(-c2nnc(-c3cn4ccccc4n3)o2)cc(OC)c1OC,inhibition,Sus scrofa [2],60.1%
same,Activity,Calf thymus DNA [3],Active
same,Activity,HEK293 [4],2.1%
same,IC50,PC-3,3.5 µM
same,IC50,DU-145,4.5 µM
same,Ratio IC50,[5],19.7
same,viability at 2.8 µM,A549 [6],4.3%
same,Activity,Calf thymus DNA [7],Active
same,inhibition,Sus scrofa [8],21.7%
same,inhibition,Sus scrofa [9],11.5%
same,IC50,A549 [1],2.8 µM
same,Activity,Calf thymus DNA [10],Active
same,Activity,Calf thymus DNA [11],Active
same,Activity,A549 [12],17.1%
same,Activity,A549 [13],6.9%
same,inhibition,Sus scrofa [14],4.6%
same,IC50,HEK293 [15],89 µM
same,inhibition,Tubulin (Homo sapiens),Active
same,Activity,A549 [16],1.3%
same,inhibition,Sus scrofa [17],Dose-Dependent Effect
same,IC50,[18],3.45 µM
same,Activity,HEK293 [19],63.2%
same,Activity,Calf thymus DNA [20],Active
same,Kd,Calf thymus DNA [21],42 nM
same,Activity,HEK293 [22],74.5%
same,Activity,A549 [23],86.5%
same,Activity,Calf thymus DNA [24],Active
same,Activity,HEK293 [25],15.7%
same,Activity,A549 [26],74.5%
same,Activity,HEK293 [27],18.8%
same,Activity,Calf thymus DNA [28],Active
same,selectivity ratio at 48 h,[29],25.4
same,"viability at 48 h, 2.8 µM",[30],18.5%
same,selectivity ratio at 48 h,[31],29
same,inhibition,Sus scrofa [32],81.2%
Cc1cccn2cc(-c3nnc(-c4ccccc4)o3)nc12,IC50,PC-3,22.8 µM
same,IC50,DU-145,21.8 µM
same,IC50,A549 [1],23.4 µM
